Assay results as given in ChEMBL document CHEMBL3085637, “Synthesis and anticancer potential of certain novel 2-oxo-N'-(2-oxoindolin-3-ylidene)-2H-chromene-3-carbohydrazides” (Eur J Med Chem, 2013).

Tested on: HT-29
Assay: Inhibition of side population in human HT-29 cells at 100 uM after 90 mins using vybrant dyecycle violet staining by FACS analysis
Format: functional
Conditions: HT-29, 1.5 h
Summary of the method: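 HT-29 cells were stained in medium with Vybrant DyeCycle Violet for 90 min at 37 °C, centrifuged and washed with medium. Side-population cells were identified by flow cytometry histograms. The reference control was verapamil, which blocks the transporter responsible for dye exclusion. Results are % side-population inhibition ± SD.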

COc1ccc(CCN(C)CCCC(C#N)(c2ccc(OC)c(OC)c2)C(C)C)cc1OC (stereo unspecified)
inhibition at 100 µM: 95%
